Experimental findings from ChEMBL document CHEMBL1127659, “In vitro and in vivo activities of reduced-size antagonists of luteinizing hormone-releasing hormone” (J Med Chem, 1994) are described below.

Structures are written as SMILES. Where a SMILES comes first, the peptide text is derived from it. [ ]: non-standard residue; d: D form. The star is where a group is joined. Desaminotyrosyl = O=C(CCc1ccc(O)cc1)*; X1 = O=C(Cc1ccc(O)cc1)*

The species entered for this experiment is Rattus norvegicus. The experiment is described as follows: In vitro antagonistic potency against release of luteinizing hormone (LH) from cultured rat pituitary cells. Type of experiment: functional. Particulars: Pituitary gland cell, read-out: pA2 (converted). The procedure, abridged: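 Cultured rat pituitary cells, agonist-stimulated LH release. pA2 is the negative log of the antagonist concentration that makes a 2-fold higher agonist concentration necessary to release LH. Compounds tested as TFA salts.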

With `CCNC(=O)[C@@H]1CCCN1C(=O)[C@H](CCCN=C(N)N)NC(=O)[C@H](CC(C)C)NC(=O)[C@@H](Cc1c[nH]c2ccccc12)NC(=O)[C@H](Cc1ccc(O)cc1)NC(=O)[C@H](CO)NC(=O)[C@@H](Cc1c[nH]c2ccccc12)NC(=O)CCc1ccc(F)cc1`, the Kb is 0.0389 nM.
In the case of `CCNC(=O)[C@@H]1CCCN1C(=O)[C@H](CCCN=C(N)N)NC(=O)[C@H](CC(C)C)NC(=O)[C@@H](Cc1ccc(O)cc1)NC(=O)[C@H](Cc1ccc(O)cc1)NC(=O)[C@H](CO)NC(=O)[C@H](Cc1c[nH]c2ccccc12)NC(=O)CCc1ccc(F)cc1`, the Kb is 12.6 nM.
As to `CCNC(=O)[C@@H]1CCCN1C(=O)[C@H](CCCN=C(N)N)NC(=O)[C@H](CC(C)C)NC(=O)[C@@H](Cc1ccc(O)cc1)NC(=O)[C@H](Cc1ccc(O)cc1)NC(=O)[C@H](CO)NC(=O)[C@@H](Cc1c[nH]c2ccccc12)NC(=O)CCc1ccc(F)cc1`, the Kb was 0.0316 nM.
In the case of `CCNC(=O)[C@@H]1CCCN1C(=O)[C@H](CCCN=C(N)N)NC(=O)[C@H](CC(C)C)NC(=O)[C@@H](Cc1c[nH]c2ccccc12)NC(=O)[C@H](Cc1ccc(O)cc1)NC(=O)[C@H](CO)NC(=O)[C@@H](Cc1c[nH]c2ccccc12)NC(=O)CCc1ccc(F)cc1F`, the Kb was 0.0141 nM.
As for `CCNC(=O)[C@@H]1CCCN1C(=O)[C@H](CCCN=C(N)N)NC(=O)[C@H](CC(C)C)NC(=O)[C@@H](Cc1c[nH]c2ccccc12)NC(=O)[C@H](Cc1ccc(O)cc1)NC(=O)[C@H](CO)NC(=O)[C@@H](Cc1c[nH]c2ccccc12)NC(=O)Cc1ccc(C(F)(F)F)cc1`, the Kb was 2.63 nM.
As to `CCNC(=O)[C@@H]1CCCN1C(=O)[C@H](CCCN=C(N)N)NC(=O)[C@H](CC(C)C)NC(=O)[C@@H](Cc1c[nH]c2ccccc12)NC(=O)[C@H](Cc1ccc(O)cc1)NC(=O)[C@H](CO)NC(=O)[C@@H](Cc1ccc(O)cc1)NC(=O)CCc1ccc(F)cc1`, the Kb was 0.219 nM.
Regarding `CCNC(=O)[C@@H]1CCCN1C(=O)[C@H](CCCN=C(N)N)NC(=O)[C@H](CC(C)C)NC(=O)[C@@H](Cc1c[nH]c2ccccc12)NC(=O)[C@H](Cc1ccc(O)cc1)NC(=O)[C@H](CO)NC(=O)[C@H](Cc1c[nH]c2ccccc12)NC(=O)CCc1ccc(F)cc1`, the Kb is 0.589 nM.
As to `CCNC(=O)[C@@H]1CCCN1C(=O)[C@H](CCCCNC(C)C)NC(=O)[C@H](CC(C)C)NC(=O)[C@@H](CCCCNC(=O)c1cccnc1)NC(=O)[C@H](Cc1ccc(O)cc1)N(C)C(=O)[C@H](CO)NC(=O)[C@@H](Cc1cccc2ccccc12)NC(=O)CCc1ccc(F)cc1`, the Kb is 0.00372 nM.
With `CCNC(=O)[C@@H]1CCCN1C(=O)[C@H](CCCN=C(N)N)NC(=O)[C@H](CC(C)C)NC(=O)[C@@H](Cc1c[nH]c2ccccc12)NC(=O)[C@H](Cc1ccc(O)cc1)NC(=O)[C@@H]1CCCN1C(=O)[C@@H](Cc1c[nH]c2ccccc12)NC(=O)CCc1ccc(F)cc1`, the Kb is 21.4 nM.
On to `CCNC(=O)[C@@H]1CCCN1C(=O)[C@H](CCCN=C(N)N)NC(=O)[C@H](CC(C)C)NC(=O)[C@@H](Cc1c[nH]c2ccccc12)NC(=O)[C@H](Cc1ccc(O)cc1)N(C)C(=O)[C@H](CO)NC(=O)[C@@H](Cc1c[nH]c2ccccc12)NC(=O)CCc1ccc(F)cc1`, for which the Kb is 0.00708 nM.
As to `CCNC(=O)[C@@H]1CCCN1C(=O)[C@H](CCCN=C(N)N)NC(=O)[C@H](CC(C)C)NC(=O)[C@@H](Cc1c[nH]c2ccccc12)NC(=O)[C@H](Cc1ccc(O)cc1)NC(=O)[C@H](CO)NC(=O)[C@H](Cc1c[nH]c2ccccc12)NC(=O)CCc1ccc(O)cc1` (Desaminotyrosyl-WSY[dW]LRP-NHEt), the Kb was 15.5 nM.
The same measure for `CCNC(=O)[C@@H]1CCCN1C(=O)[C@H](CCCN=C(N)N)NC(=O)[C@H](CC(C)C)NC(=O)[C@@H](Cc1c[nH]c2ccccc12)NC(=O)[C@H](Cc1ccc(O)cc1)NC(=O)[C@H](CO)NC(=O)[C@H](Cc1c[nH]c2ccccc12)NC(=O)Cc1ccc(O)cc1` (X1-WSY[dW]LRP-NHEt): 44.7 nM.
